Results reported in PMC7814360 (Investigative Ophthalmology & Visual Science, 2021).
Ends that are not written are not given here.

Assays:
[1] = test system: HRECs; test: Cellular uptake, flow cytometry quantitative analysis; type: in vitro ADME, human; conditions: 200 µM, three independent assays
Summary of the method: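 HRECs were seeded at 1 × 10^6 on a 30-mm plate. At confluence they were exposed to FITC-labeled test peptide at 200 μM in complete medium for 30 min, 1, 6, 12 and 24 h. Cells were washed, trypsinized, resuspended in PBS and kept dark. FITC-positive cell number and mean fluorescence intensity were read by flow cytometry. Three independent assays; means ± SEM.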

[2] = test system: HRECs; test: Tube formation assay on Matrigel; type: cell-based, human; conditions: 25 ng/mL VEGF, three independent assays
Summary of the method: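 About 2 × 10^4 HRECs were seeded on Matrigel-precoated wells, with or without 25 ng/mL VEGF, alongside test peptides or Avastin. Incubation was at 37°C for four hours per methods (three hours per legend). Three random fields per well were photographed, and total tube length and branch points were quantified by ImageJ. Three independent assays; means ± SEM.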

[3] = test system: HRECs; test: Cell migration; type: cell-based, human; conditions: 25 ng/mL VEGF; 200 µM H-KI20 or H-KI20S, or 12.5 mg/mL bevacizumab; 12 hours; three independent assays
[4] = test system: HRECs; test: Cytotoxicity, MTS; type: cell-based, human; conditions: H-KI20 at different concentrations; three independent assays
Summary of the method: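 HRECs were seeded in 96-well plates at […]. They were treated with VEGF or test peptide, and viability was read by MTS following the manufacturer's protocol.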

[5] = Quantification of H-KI20 in ocular tissues after topical instillation; type: in vivo; conditions: mouse CNV model, 0.5, 1 and 3 hours after topical instillation, PRM
Summary of the method: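 Choroidal neovascularization was induced in adult C57BL/6J mice with four 532-nm laser burns (100 ms, 50 μm, 120 mW) around the optic disc. On day 7, 6 μL of FITC-labeled test peptide (2 mM) was instilled topically six times at 10-min intervals (n = 3 per group). At 0.5, 1 and 3 h, sclera–choroid–RPE complex and retina were trypsin-digested. A 100 ng/mL stable-isotope-labeled internal standard was spiked in, and samples were quantified by nano-UPLC–Orbitrap PRM.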

[6] = test system: HRECs; test: High-content image analysis, cell roundness; type: cell-based, human; conditions: H-KI20 alone, 30 hours, Operetta HCA, interval 0.5 h
Summary of the method: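 About 3 × 10^4 HRECs/well were plated in 12-well plates and allowed to attach overnight. Test compound was added 2 h before imaging. Cells were imaged live in an Operetta high-content system for […] at 0.5-h intervals. Roundness is a shape index normalized to 1.0 for a perfect circle, decreasing for elongated or irregular cells.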

[7] = Stability assay of H-KI20 in aqueous solutions; type: physicochemical; conditions: 200 µg/mL, HPLC
[8] = test system: cornea neovascularization; conditions: topical application of high concentrations; cited from earlier work
[9] = target: JNK2 (Homo sapiens, UniProt P45984); test: Surface plasmon resonance; type: binding
Chain of JNK2 (P45984 whole entry): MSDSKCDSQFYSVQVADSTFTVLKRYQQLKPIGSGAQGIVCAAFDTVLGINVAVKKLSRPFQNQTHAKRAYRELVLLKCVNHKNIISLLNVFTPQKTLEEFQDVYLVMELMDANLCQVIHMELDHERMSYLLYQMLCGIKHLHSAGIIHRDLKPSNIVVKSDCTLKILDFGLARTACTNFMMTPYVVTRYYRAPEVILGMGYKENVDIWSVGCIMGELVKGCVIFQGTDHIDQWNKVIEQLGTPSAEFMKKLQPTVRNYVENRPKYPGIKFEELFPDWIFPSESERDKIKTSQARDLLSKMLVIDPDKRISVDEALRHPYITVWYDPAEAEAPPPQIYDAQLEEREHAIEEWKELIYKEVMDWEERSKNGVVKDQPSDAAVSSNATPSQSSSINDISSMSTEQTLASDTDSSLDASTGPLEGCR
Summary of the method: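 SPR was run on a Biacore T200. The chip was conditioned with 500 mM EDTA and 100 mM NaOH. Recombinant human JNK2 at 27.5 μg/mL was captured on an NTA chip at 10 μL/min. Serial peptide concentrations were injected in PBS with 0.05% Tween-20, pH 7.4, at 25°C (association 120 s, dissociation 180 s). Double reference subtraction was applied, then a global Langmuir 1:1 fit.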

[10] = test system: retina; test: Histologic examination of retina after intravitreal injection; type: in vivo, mouse; conditions: 50 or 75 mM H-KI20 intravitreal, five days later, mice

FITC-H-KI20: FITC-labeled H-KI20 used to test cellular permeability (IIGKGRSYKGTVSITKSGIK; also: FITC-labeled, site not given here)
mean fluorescence intensity (MFI) compared with untreated cells ([1]; 30 minutes): 217 fold
MFI after 24 hours compared with that after 30 minutes ([1]; 24 hours vs 30 minutes): 3.67 fold

Bevacizumab [Avastin]
VEGF-induced tube formation (tube length and branch points) [2]: significantly inhibited
migration of VEGF-stimulated HRECs (wound closure) [3]: inhibited the migration of cells significantly

IIGKGRSYKGTVSITKSGIK [H-KI20]
cytotoxicity / proliferation of HRECs (MTS) [4]: no effect on the proliferation of HRECs
persistence of concentration in ocular tissues after topical instillation [5]: maintained for at least three hours
cell roundness [6]: no effect on the roundness of cells
stability at 4°C compared with 37°C ([7]; BSS, PBS and HBS, n = 4 or 5): more stable
stability in H2O and PBS ([7]; H2O and PBS pH 7.4, 37°C, incubation for 24 or 48 hours): partially degraded
cell ultrastructure of cornea and conjunctiva [8]: no effect on the cell ultrastructure of cornea and conjunctiva
Kd [9]: 83.7 µM
retinal histology (HE) after intravitreal injection [10]: All layers of the retina were normal and intact, without edema or inflammatory or immune reactions
